The target in one series is Aurora kinase B (Homo sapiens, UniProt Q96GD4). As to the kind of experiment: Inhibition of AurB.
In series [1] the target is T1, Protein-tyrosine kinase 6 (Homo sapiens, UniProt Q13882). The series is described as follows: Inhibition of BRK pretreated for 30 mins by microplate reader.
In series [2] the target is Tyrosine-protein kinase Lck (Homo sapiens, UniProt P06239). The series is described as follows: Inhibition of LCK.
The target of series [3] is T1, Protein-tyrosine kinase 6. As to the kind of experiment: Inhibition of phosphorylation of SAM68 in 293 WT-PTK6 cells after 3 hrs. Type of series: functional, cell-based.
Series [4] in a line: Tmax in mouse at 30 mg/kg, po. In kind it is ADME, organism-based. Details: dose 30 mg/kg, route oral. Particulars: in vivo. The essentials: (§1)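 Mouse pharmacokinetics, 15 animals per dose group, dosed intraperitoneally at 30 mg/kg or orally at 10, 30 or 100 mg/kg. Plasma levels were followed from 0 to 6 h.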
Series [5] in a line: Cmax in mouse at 30 mg/kg, po. In kind it is ADME, organism-based. Further details: dose 30 mg/kg, route oral. Particulars: in vivo. The procedure, abridged: as §1
Series [6] is described as follows: Intrinsic clearance in rat Hepatocytes assessed as per million cells. Type of series: ADME, cell-based, Liver, Hepatocyte.
Series [7] can be described thus: Inhibition of CYP. Type of series: ADME.
A short description of series [8]: Tmax in mouse at 100 mg/kg, po. Type of series: ADME, organism-based. Further details: dose 100 mg/kg, route oral. Particulars: in vivo. The procedure, abridged: as §1
A short description of series [9]: Tmax in mouse at 10 mg/kg, po. Type of series: ADME, organism-based. Details: dose 10 mg/kg, route oral. The conditions noted are these: in vivo. The procedure, abridged: as §1
The nature of series [10]: Cmax in mouse at 100 mg/kg, po. Type of series: ADME, organism-based. Details: dose 100 mg/kg, route oral. Particulars: in vivo. The essentials:
as §1

Series [11] is described as follows: Cmax in mouse at 30 mg/kg, ip. Type of series: ADME, organism-based. Details: dose 30 mg/kg, route intraperitoneal. The conditions noted are these: in vivo. The procedure, abridged: as §1
The nature of series [12]: Intrinsic clearance in human Hepatocytes assessed as per million cells. Type of series: ADME, cell-based, Liver, Hepatocyte.
A short description of series [13]: Cmax in mouse at 10 mg/kg, po. Details: dose 10 mg/kg, route oral. The conditions noted are these: in vivo. Type of series: ADME, organism-based. The essentials: as §1
Series [14] can be described thus: AUC (0 to 6 hrs) in mouse at 30 mg/kg, po. Type of series: ADME, organism-based. Details: time < 6 hr, dose 30 mg/kg, route oral. Particulars: plasma. The procedure, abridged:
as §1

A short description of series [15]: Tmax in mouse at 30 mg/kg, ip. Further details: dose 30 mg/kg, route intraperitoneal. Type of series: ADME, organism-based. The conditions noted are these: in vivo. The essentials: as §1
Series [16] is described as follows: AUC (0 to 6 hrs) in mouse at 100 mg/kg, po. The conditions noted are these: plasma. Type of series: ADME, organism-based. Details: time < 6 hr, dose 100 mg/kg, route oral. The essentials:
as §1

A short description of series [17]: AUC (0 to 6 hrs) in mouse at 30 mg/kg, ip. Type of series: ADME, organism-based. Further details: time < 6 hr, dose 30 mg/kg, route intraperitoneal. Particulars: plasma. The procedure, abridged:
as §1

Series [18] in a line: AUC (0 to 6 hrs) in mouse at 10 mg/kg, po. In kind it is ADME, organism-based. Further details: time < 6 hr, dose 10 mg/kg, route oral. Particulars: plasma. The essentials: as §1
A short description of series [19]: Drug level in rat at 10 mg/kg, po at 6 hrs. Type of series: ADME, organism-based. Further details: dose 10 mg/kg, route oral. The conditions noted are these: in vivo, read-out: Drug uptake.
Series [20] in a line: AUC in rat at 10 mg/kg, po. In kind it is ADME, organism-based. The conditions noted are these: plasma. Further details: dose 10 mg/kg, route oral.
Series [21] is described as follows: Permeability across human Caco2 cells. Particulars: Caco-2, read-out: permeability. In kind it is ADME, cell-based.

18 molecules from ChEMBL document CHEMBL1833859, “Discovery of novel imidazo[1,2-a]pyrazin-8-amines as Brk/PTK6 inhibitors” (Bioorg Med Chem Lett, 2011) can be followed below.

Chain of Tyrosine-protein kinase Lck (P06239 whole entry): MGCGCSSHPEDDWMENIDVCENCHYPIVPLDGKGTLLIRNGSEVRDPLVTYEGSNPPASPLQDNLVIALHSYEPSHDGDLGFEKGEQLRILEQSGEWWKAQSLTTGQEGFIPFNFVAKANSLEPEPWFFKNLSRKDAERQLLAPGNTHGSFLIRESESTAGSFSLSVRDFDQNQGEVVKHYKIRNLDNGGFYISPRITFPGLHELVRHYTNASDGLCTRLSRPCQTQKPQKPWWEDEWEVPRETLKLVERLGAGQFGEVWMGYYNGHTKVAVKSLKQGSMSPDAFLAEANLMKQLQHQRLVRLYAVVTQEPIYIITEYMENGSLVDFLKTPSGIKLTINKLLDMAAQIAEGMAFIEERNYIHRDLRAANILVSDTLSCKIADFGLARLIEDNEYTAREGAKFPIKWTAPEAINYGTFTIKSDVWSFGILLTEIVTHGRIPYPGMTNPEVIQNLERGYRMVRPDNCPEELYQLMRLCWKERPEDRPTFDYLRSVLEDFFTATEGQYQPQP
Chain of Aurora kinase B (Q96GD4 whole entry): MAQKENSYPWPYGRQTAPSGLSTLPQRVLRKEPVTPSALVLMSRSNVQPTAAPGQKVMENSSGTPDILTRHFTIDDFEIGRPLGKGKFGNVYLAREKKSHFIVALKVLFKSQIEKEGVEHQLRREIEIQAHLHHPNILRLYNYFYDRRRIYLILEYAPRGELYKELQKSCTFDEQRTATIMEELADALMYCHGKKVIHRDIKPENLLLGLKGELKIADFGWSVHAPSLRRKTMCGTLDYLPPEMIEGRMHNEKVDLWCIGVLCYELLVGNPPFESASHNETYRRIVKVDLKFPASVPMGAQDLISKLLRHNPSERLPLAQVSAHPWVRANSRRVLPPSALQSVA
T1 sequence (Q13882 whole entry): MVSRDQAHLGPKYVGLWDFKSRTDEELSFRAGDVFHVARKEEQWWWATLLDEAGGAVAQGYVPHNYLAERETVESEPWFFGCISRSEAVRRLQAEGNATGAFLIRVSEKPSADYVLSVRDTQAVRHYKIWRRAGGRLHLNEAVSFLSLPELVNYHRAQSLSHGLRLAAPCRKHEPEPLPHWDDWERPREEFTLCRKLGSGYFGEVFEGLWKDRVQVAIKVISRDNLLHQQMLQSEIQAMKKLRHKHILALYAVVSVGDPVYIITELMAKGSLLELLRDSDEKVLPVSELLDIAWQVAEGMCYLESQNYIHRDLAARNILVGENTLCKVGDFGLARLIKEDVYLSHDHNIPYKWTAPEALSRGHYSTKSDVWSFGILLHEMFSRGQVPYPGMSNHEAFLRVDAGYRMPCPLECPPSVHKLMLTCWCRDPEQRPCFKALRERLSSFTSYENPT

`Cc1cn2c(-c3cn[nH]c3)cnc2c(Nc2ccc(C(=O)N3CCNCC3)c(Cl)c2)n1`: the IC50 was 754 nM at Aurora kinase B, 7 nM in series [1], 420 nM in [2] and 157 nM in series [3].
Consider `Cc1cn2c(-c3cn[nH]c3)cnc2c(Nc2ccc(C(=O)N3C[C@H]4CC[C@@H]3CN4)c(Cl)c2)n1`, for which the IC50 on Aurora kinase B worked out at 339 nM; in series [1], 7 nM; in series [2], 1500 nM; in series [3] it was 47 nM.
The matching figures for `O=C(c1ccc(Nc2nc(C3CC3)cn3c(-c4cn[nH]c4)cnc23)cc1Cl)N1C[C@H]2CC[C@@H]1CN2`: 2740 nM, 5 nM, 284 nM and 45 nM.
For the molecule `CCc1cn2c(-c3cn[nH]c3)cnc2c(Nc2ccc(C(=O)N3CCNCC3)c(Cl)c2)n1`, the IC50 was 653 nM at Aurora kinase B, 10 nM in [1], 722 nM in series [2] and 38 nM in series [3].
Regarding `Cc1cn2c(-c3cn[nH]c3)cnc2c(Nc2ccc(C(=O)N3CCNCC3)cc2F)n1`, the Tmax in series [4] worked out at 2 h; in series [8], 4 h; in series [9] it was 6 h; in series [15], 0.5 h. Besides, the Cmax in [5] is 420 nM; in series [10] it was 1600 nM; in series [11] it was 17900 nM; in [13] it was 40 nM. Also, the hepatocyte CLint in series [6] worked out at 5.3 µL/min/1e6 cells; in series [12], 2 µL/min/1e6 cells. Also, the IC50 (in series [7]; against Aurora kinase B; in series [2]) was over 20000 nM in each case. Besides, the AUC(0-t) at 6 h in series [14] was 1.4 µM·h; in series [16], 8.1 µM·h; in series [17], 17.1 µM·h; in series [18] it was 0.1 µM·h.
As to `CC1(C)CN(C(=O)c2ccc(Nc3nc(C4CC4)cn4c(-c5cn[nH]c5)cnc34)c(F)c2)CCN1`, the IC50 was over 20000 nM against Aurora kinase B, 6 nM in series [1], over 20000 nM in series [2] and under 7 nM in [3].
With `Cc1cn2c(-c3cn[nH]c3)cnc2c(Nc2ccc(C(=O)N3CCNCC3)cc2)n1`, the IC50 against Aurora kinase B worked out at 232 nM; in [1] it was 15 nM; in [2] it was 603 nM; in series [3], 167 nM.
For the molecule `Cc1cn2c(-c3cn[nH]c3)cnc2c(Nc2ccc(C(=O)N3CCOCC3)c(Cl)c2)n1`, the concentration at 6 h in series [19] is 1000 nM. Further, the IC50 on Aurora kinase B worked out at 43 nM; in series [1], 8 nM; in series [2], 2000 nM; in [3], 254 nM. In series [20], this molecule displayed an area under the curve (AUC) of 12.6 µM·h.
Take `Cc1cn2c(-c3cn[nH]c3)cnc2c(Nc2ccc(C(=O)N3CCNCC3)c(C(F)(F)F)c2)n1`: the IC50 at Aurora kinase B is 84 nM; in [1], 7 nM; in series [2], 722 nM; in series [3] it was 35 nM.
With `O=C(c1ccc(Nc2nc(C3CC3)cn3c(-c4cn[nH]c4)cnc23)cc1Cl)N1CCNC2(CC2)C1`, the IC50 against Aurora kinase B was found to be 2500 nM; in series [1] it was 13 nM; in [2], 945 nM; in [3] it was 33 nM.
On to `O=C(c1ccc(Nc2nc(C3CC3)cn3c(-c4cn[nH]c4)cnc23)cc1Cl)N1CCNCC1`, for which the IC50 against Aurora kinase B was determined as 2540 nM; in series [1], 6 nM; in series [2] it was 1830 nM; in series [3], 22 nM.
As to `O=C(c1ccc(Nc2nc(C3CC3)cn3c(-c4cn[nH]c4)cnc23)c(F)c1)N1CCOCC1`, the concentration at 6 h in series [19] amounted to 3500 nM. The IC50 against Aurora kinase B is over 20000 nM; in series [1], 30 nM; in series [2], over 20000 nM; in series [3], 52 nM. This molecule also registered an AUC in series [20] of 31.1 µM·h. Further, in series [21], the Papp turned out to be 31.4 ×10⁻⁶ cm/s.
In the case of `CC1(C)CNCCN1C(=O)c1ccc(Nc2nc(C3CC3)cn3c(-c4cn[nH]c4)cnc23)c(F)c1`, the IC50 at Aurora kinase B is over 20000 nM; in series [1] it was 3 nM; in series [2], 14100 nM; in series [3], 7 nM.
The matching figures for `Cc1cn2c(-c3cn[nH]c3)cnc2c(Nc2ccc(C(=O)N3CCNC(C)(C)C3)cc2F)n1`: over 20000 nM, 10 nM, over 20000 nM and 38 nM.
For `O=C(c1ccc(Nc2nc(C3CC3)cn3c(-c4cn[nH]c4)cnc23)cc1Cl)N1C[C@H]2CC[C@@H](C1)N2` the same measures were 2520 nM, 10 nM, 365 nM and 17 nM.
Turning to `Cc1cn2c(-c3cn[nH]c3)cnc2c(Nc2ccnc(N3CCNCC3)c2)n1`, the IC50 against Aurora kinase B worked out at 561 nM; in series [1], 11 nM; in [2], 3710 nM; in series [3], 109 nM.
`O=C(c1ccc(Nc2nc(C3CC3)cn3c(-c4cn[nH]c4)cnc23)cc1Cl)N1CCNCC12CC2`: the half-maximal inhibitory concentration (IC50) against Aurora kinase B amounted to 2990 nM; in series [1] it was 10 nM; in series [2], 597 nM; in series [3] it was 14 nM.
For `Cc1cn2c(-c3cn[nH]c3)cnc2c(Nc2ccc(C(=O)N3CCNCC3(C)C)cc2F)n1` the same measures were over 20000 nM, 9 nM, over 20000 nM and 46 nM.
